This is an account of results in ChEMBL document CHEMBL1156555, “Synthesis and anti-inflammatory activity of 2-aryloxy methyl oxazolines” (Bioorg Med Chem Lett, 2008).

The subject of one data set is Rattus norvegicus. Description: Antiinflammatory activity in albino rat assessed as inhibition of carrageenan-induced paw edema at 40 mg/kg, po administered 30 mins prior to challenge relative to control. Type of data set: functional.
Conditions: not given
The essentials:
(§1)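 Groups of five rats (200–230 g) were dosed orally. After 30 min, 0.2 ml of 1% carrageenan in 0.9% NaCl was injected subcutaneously into the hind-paw plantar aponeurosis. Paw volume was read by water plethysmometer before and at 3 h. % inhibition = (1 − vt/vc) × 100, using mean relative oedema changes against five carrageenan-only controls.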
Consider `Cc1cc(OCC2=NCCO2)ccc1Cl`, for which the inhibition in vivo (in general, the drop in the measured response relative to a control, in per cent) at 40 mg/kg amounted to 45.4%.

With `Cc1ccccc1OCC1=NCCO1`, the inhibition in vivo at 40 mg/kg turned out to be 29.5%.

For the compound `Brc1ccccc1OCC1=NCCO1`, the inhibition in vivo at 40 mg/kg is 29.1%.

In the case of `CCCCC1C(=O)N(c2ccccc2)N(c2ccccc2)C1=O` [PHENYLBUTAZONE], the inhibition in vivo at 40 mg/kg is 35.5%.

On to `Cc1cccc(OCC2=NCCO2)c1`, for which the inhibition in vivo at 40 mg/kg turned out to be 44.6%.

With `O=[N+]([O-])c1cccc(OCC2=NCCO2)c1`, the inhibition in vivo at 40 mg/kg was 29.4%.

On to `Clc1ccccc1OCC1=NCCO1`, for which the inhibition in vivo at 40 mg/kg came to 22.2%.

Take `Cc1ccc(OCC2=NCCO2)c(C)c1`: the inhibition in vivo at 40 mg/kg was 46.5%.

A further data set relates to Rattus norvegicus. Nature of the data set: Toxic ulcerogenic effect in albino rat assessed as incidence of hyperemia at 400 mg/kg, po. Type of data set: toxicity, organism-based. Set-up: dose 400 mg/kg, route oral. Conditions: in vivo. Put shortly:
(§2)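 Rats (200–230 g) in groups of 10 were fasted 24 h, then given the compound orally. They were killed 5 h after dosing. Stomach and small intestine were examined under a microscope for hyperemia, epithelial shedding, petechiae, frank haemorrhage, and erosion or ulceration with or without perforation. Any of these criteria counted as ulcerogenic.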
`Cc1cc(OCC2=NCCO2)ccc1Cl`: the Activity turned out to be 100%.

With `Cc1ccccc1OCC1=NCCO1`, the Activity came out at 100%.

Take `Brc1ccccc1OCC1=NCCO1`: the Activity was 100%.

For the compound `CCCCC1C(=O)N(c2ccccc2)N(c2ccccc2)C1=O` [PHENYLBUTAZONE], the Activity was 90%.

On to `Cc1cccc(OCC2=NCCO2)c1`, for which the Activity amounted to 90%.

In the case of `O=[N+]([O-])c1cccc(OCC2=NCCO2)c1`, the Activity was 55%.

With `Clc1ccccc1OCC1=NCCO1`, the Activity turned out to be 60%.

As for `Cc1ccc(OCC2=NCCO2)c(C)c1`, the Activity worked out at 75%.

A further data set deals with Rattus norvegicus. Nature of the data set: Toxic ulcerogenic effect in albino rat assessed as incidence of hyperemia at 200 mg/kg, po. Type of data set: toxicity, organism-based. Set-up: dose 200 mg/kg, route oral. Conditions: in vivo. Put shortly: as §2
In the case of `Cc1cc(OCC2=NCCO2)ccc1Cl`, the Activity is reported as 70%.

Consider `Cc1ccccc1OCC1=NCCO1`, for which the Activity worked out at 60%.

Turning to `Brc1ccccc1OCC1=NCCO1`, the Activity turned out to be 90%.

For `CCCCC1C(=O)N(c2ccccc2)N(c2ccccc2)C1=O` [PHENYLBUTAZONE], the Activity was determined as 60%.

As to `Cc1cccc(OCC2=NCCO2)c1`, the Activity came to 70%.

Turning to `O=[N+]([O-])c1cccc(OCC2=NCCO2)c1`, the Activity turned out to be 35%.

Consider `Clc1ccccc1OCC1=NCCO1`, for which the Activity was 40%.

Take `Cc1ccc(OCC2=NCCO2)c(C)c1`: the Activity came out at 50%.

The subject of another data set is Rattus norvegicus. Description: Antiinflammatory activity in albino rat assessed as inhibition of carrageenan-induced paw edema at 20 mg/kg, po administered 30 mins prior to challenge relative to control. Type of data set: functional.
Conditions: not given
Put shortly:
as §1
Background: Carrageenan injected into the paw causes an acute inflammation.
As to `Cc1cc(OCC2=NCCO2)ccc1Cl`, the inhibition in vivo at 20 mg/kg came out at 22.2%.

Turning to `Cc1ccccc1OCC1=NCCO1`, the inhibition in vivo at 20 mg/kg came out at 3.1%.

As for `Brc1ccccc1OCC1=NCCO1`, the inhibition in vivo at 20 mg/kg came out at 20.1%.

Consider `CCCCC1C(=O)N(c2ccccc2)N(c2ccccc2)C1=O` [PHENYLBUTAZONE], for which the inhibition in vivo at 20 mg/kg came to 31.3%.

Take `Cc1cccc(OCC2=NCCO2)c1`: the inhibition in vivo at 20 mg/kg was determined as 16.6%.

With `O=[N+]([O-])c1cccc(OCC2=NCCO2)c1`, the inhibition in vivo at 20 mg/kg turned out to be 15.5%.

Regarding `Clc1ccccc1OCC1=NCCO1`, the inhibition in vivo at 20 mg/kg was determined as 13.7%.

Regarding `Cc1ccc(OCC2=NCCO2)c(C)c1`, the inhibition in vivo at 20 mg/kg turned out to be 31.4%.

The subject of another data set is Rattus norvegicus. Nature of the data set: Toxic ulcerogenic effect in albino rat assessed as incidence of ulcer at 400 mg/kg, po. Set-up: dose 400 mg/kg, route oral. Type of data set: toxicity, organism-based. Conditions: in vivo. The essentials: as §2
Take `Cc1cc(OCC2=NCCO2)ccc1Cl`: the Activity was 40%.

Consider `Cc1ccccc1OCC1=NCCO1`, for which the Activity was 40%.

For `Brc1ccccc1OCC1=NCCO1`, the Activity turned out to be 40%.

Turning to `CCCCC1C(=O)N(c2ccccc2)N(c2ccccc2)C1=O` [PHENYLBUTAZONE], the Activity stood at 90%.

Take `Cc1cccc(OCC2=NCCO2)c1`: the Activity was found to be 25%.

With `O=[N+]([O-])c1cccc(OCC2=NCCO2)c1`, the Activity is 80%.

Regarding `Clc1ccccc1OCC1=NCCO1`, the Activity is given as 80%.

As for `Cc1ccc(OCC2=NCCO2)c(C)c1`, the Activity is given as 18%.

The next data set deals with Rattus norvegicus. Nature of the data set: Toxic ulcerogenic effect in albino rat assessed as incidence of ulcer at 100 mg/kg, po. Type of data set: toxicity, organism-based. Also noted: dose 100 mg/kg, route oral. Conditions: in vivo. The essentials:
as §2
`Cc1cc(OCC2=NCCO2)ccc1Cl`: the Activity turned out to be 20%.

On to `Cc1ccccc1OCC1=NCCO1`, for which the Activity is reported as 10%.

As to `Brc1ccccc1OCC1=NCCO1`, the Activity came to 10%.

As for `CCCCC1C(=O)N(c2ccccc2)N(c2ccccc2)C1=O` [PHENYLBUTAZONE], the Activity is on record as 30%.

As for `Cc1cccc(OCC2=NCCO2)c1`, the Activity came out at 15%.

In the case of `O=[N+]([O-])c1cccc(OCC2=NCCO2)c1`, the Activity turned out to be 45%.

Regarding `Clc1ccccc1OCC1=NCCO1`, the Activity is 40%.

Take `Cc1ccc(OCC2=NCCO2)c(C)c1`: the Activity amounted to 15%.

The test system of a further data set is Rattus norvegicus. Description: Antiinflammatory activity in albino rat assessed as inhibition of carrageenan-induced paw edema at 80 mg/kg, po administered 30 mins prior to challenge relative to control. Type of data set: functional.
Conditions: not given
Put shortly: as §1
Regarding `Cc1cc(OCC2=NCCO2)ccc1Cl`, the inhibition in vivo at 80 mg/kg came out at 77.1%.

For the compound `Cc1ccccc1OCC1=NCCO1`, the inhibition in vivo at 80 mg/kg was found to be 55.3%.

`Brc1ccccc1OCC1=NCCO1`: the inhibition in vivo at 80 mg/kg was 62.8%.

As for `CCCCC1C(=O)N(c2ccccc2)N(c2ccccc2)C1=O` [PHENYLBUTAZONE], the inhibition in vivo at 80 mg/kg was determined as 57.2%.

In the case of `Cc1cccc(OCC2=NCCO2)c1`, the inhibition in vivo at 80 mg/kg came to 64.1%.

Consider `O=[N+]([O-])c1cccc(OCC2=NCCO2)c1`, for which the inhibition in vivo at 80 mg/kg was determined as 46.5%.

As for `Clc1ccccc1OCC1=NCCO1`, the inhibition in vivo at 80 mg/kg was 45.5%.

Regarding `Cc1ccc(OCC2=NCCO2)c(C)c1`, the inhibition in vivo at 80 mg/kg worked out at 85.5%.

The subject of a further data set is Rattus norvegicus. Nature of the data set: Toxic ulcerogenic effect in albino rat assessed as incidence of hyperemia at 100 mg/kg, po. Type of data set: toxicity, organism-based. As to conditions: in vivo. Also noted: dose 100 mg/kg, route oral. Put shortly:
as §2
Turning to `Cc1cc(OCC2=NCCO2)ccc1Cl`, the Activity turned out to be 50%.

Consider `Cc1ccccc1OCC1=NCCO1`, for which the Activity came out at 40%.

On to `Brc1ccccc1OCC1=NCCO1`, for which the Activity is listed as 70%.

With `CCCCC1C(=O)N(c2ccccc2)N(c2ccccc2)C1=O` [PHENYLBUTAZONE], the Activity is 30%.

As for `Cc1cccc(OCC2=NCCO2)c1`, the Activity came to 50%.

Turning to `O=[N+]([O-])c1cccc(OCC2=NCCO2)c1`, the Activity was 20%.

Take `Clc1ccccc1OCC1=NCCO1`: the Activity came out at 20%.

For the compound `Cc1ccc(OCC2=NCCO2)c(C)c1`, the Activity is on record as 25%.

In a further data set the test system is Rattus norvegicus. Nature of the data set: Antiinflammatory activity in po dosed albino rat assessed as inhibition of carrageenan-induced paw edema administered 30 mins prior to challenge. Type of data set: functional.
Conditions: not given
Take `Cc1cc(OCC2=NCCO2)ccc1Cl`: the ED50 (commonly the midpoint of the dose-response relation) turned out to be 60.2 mg/kg.

For the compound `Cc1ccccc1OCC1=NCCO1`, the ED50 came to 78.3 mg/kg.

For `Brc1ccccc1OCC1=NCCO1`, the ED50 worked out at 62.5 mg/kg.

For `Cc1cccc(OCC2=NCCO2)c1`, the ED50 is 76.2 mg/kg.

For the compound `O=[N+]([O-])c1cccc(OCC2=NCCO2)c1`, the ED50 is 75.5 mg/kg.

For the compound `Clc1ccccc1OCC1=NCCO1`, the ED50 turned out to be 77.5 mg/kg.

For the compound `Cc1ccc(OCC2=NCCO2)c(C)c1`, the ED50 was 57.3 mg/kg.

The species named for another data set is Oryctolagus cuniculus. Nature of the data set: Inhibition of cyclooxygenase in rabbit colon microsomes assessed as reduction in conversion of arachidonic acid to PGE2 at 10 uM by liquid scintillation spectrometry relative to control.
Conditions: not given
Put shortly:
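Rabbit distal colon mucosa (2–3 g) was homogenized in 0.1 M Tris pH 8.0, and the microsomal pellet was used fresh. Microsomes were incubated with the test agent for 10 min at 37 °C in Tris-HCl pH 8.0 with 2 mM reduced glutathione, L-tryptophan and hematin. Products were separated by isocratic HPLC (150 mM orthophosphoric acid pH 3.5, 30% acetonitrile; UV 214 nm), and PGE2-co-eluting radioactivity was counted by liquid scintillation.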
Turning to `Cc1cc(OCC2=NCCO2)ccc1Cl`, the inhibition – broadly, the relative decrease from the control value, in per cent – is 87%.

Consider `Cc1ccccc1OCC1=NCCO1`, for which the inhibition stood at 20%.

Take `Brc1ccccc1OCC1=NCCO1`: the inhibition was found to be 40%.

As to `CCCCC1C(=O)N(c2ccccc2)N(c2ccccc2)C1=O` [PHENYLBUTAZONE], the inhibition came to 60%.

Consider `Cc1cccc(OCC2=NCCO2)c1`, for which the inhibition worked out at 70%.

Test system in a further data set: not listed separately
Nature of the data set: Acute toxicity in albino rat assessed as mortality after 24 hrs. Type of data set: organism-based. Conditions: in vivo, read-out: ALD50. The essentials: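 Albino rats (200–230 g), groups of 10, given test compounds intraperitoneally at several dose levels. Percent mortality per group recorded 24 h after dosing. ALD50 calculated from the mortality data by a previously described method.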
For `Cc1cc(OCC2=NCCO2)ccc1Cl`, the LD50 at 24 h was above 1000 mg/kg.

In the case of `Cc1ccccc1OCC1=NCCO1`, the LD50 at 24 h is above 1000 mg/kg.

With `Brc1ccccc1OCC1=NCCO1`, the LD50 at 24 h is above 1000 mg/kg.

Turning to `Cc1cccc(OCC2=NCCO2)c1`, the LD50 at 24 h is above 1000 mg/kg.

On to `O=[N+]([O-])c1cccc(OCC2=NCCO2)c1`, for which the LD50 at 24 h is above 1000 mg/kg.

As for `Clc1ccccc1OCC1=NCCO1`, the LD50 at 24 h was above 1000 mg/kg.

As for `Cc1ccc(OCC2=NCCO2)c(C)c1`, the LD50 at 24 h was above 1000 mg/kg.

Another data set relates to Rattus norvegicus. Nature of the data set: Toxic ulcerogenic effect in albino rat assessed as incidence of ulcer at 200 mg/kg, po. Type of data set: toxicity, organism-based. Conditions: in vivo. Also noted: dose 200 mg/kg, route oral. Put shortly: as §2
Consider `Cc1cc(OCC2=NCCO2)ccc1Cl`, for which the Activity came out at 30%.

In the case of `Cc1ccccc1OCC1=NCCO1`, the Activity came out at 20%.

`Brc1ccccc1OCC1=NCCO1`: the Activity is on record as 20%.

In the case of `CCCCC1C(=O)N(c2ccccc2)N(c2ccccc2)C1=O` [PHENYLBUTAZONE], the Activity is 60%.

On to `Cc1cccc(OCC2=NCCO2)c1`, for which the Activity was found to be 20%.

As for `O=[N+]([O-])c1cccc(OCC2=NCCO2)c1`, the Activity came out at 30%.

Consider `Clc1ccccc1OCC1=NCCO1`, for which the Activity is given as 30%.

`Cc1ccc(OCC2=NCCO2)c(C)c1`: the Activity stood at 25%.
